# Results: the EternaBench riboswitch data
# Test system: MS2 coat protein
# Assay: apparent Kd, MS2 coat protein; higher = weaker binding; RNA-MaP array; FMN 200 µM where present
# Summary of the method: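 In 100 mM Tris-HCl pH 7.5, 80 mM KCl, 4 mM MgCl2, BSA, DTT, yeast tRNA and Tween-20, SNAP-549-labelled MS2 coat protein was titrated from 0.7 or 1.5 nM, doubling to 3 µM, over designs transcribed by stalled E. coli RNA polymerase on Illumina sequencing-chip clusters. This was done first without ligand, then with ligand held constant. After green signal was normalised to red-channel RNA signal and control-cluster median Fmax, the apparent Kd was taken as the median of filtered per-cluster binding-curve fits.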
# [1] = designed as: ON switch for flavin mononucleotide, no ligand
# [2] = ligand present: flavin mononucleotide, designed as: ON switch for flavin mononucleotide
# [3] = designed as: OFF switch for flavin mononucleotide, no ligand
# [4] = ligand present: flavin mononucleotide, designed as: OFF switch for flavin mononucleotide
sequence,measurement,setting,value
UUGGACGUCGUAGGAUAUGUAGGAUAUUCCUACAUGAGGAUCACCCAUGUUGACAUGGAACAAGGACAGAAGGACGAUGUCCAU,apparent Kd,[1],493 nM
same,apparent Kd,[2],17.4 nM
UUAUUUUUUGAGGAUAUGCGACGUUUUUUCGUCGUAGAAGGCGAUACAUGAGGAUCACCCAUGUUUAUGGGCAU,apparent Kd,[3],89.7 nM
same,apparent Kd,[4],157 nM
GGGUACAUCGGAGGAUAUCAUGUAAAUACAUGAGGAUCACCCAUGUCGAUAGAGACAUCGGAGAUUGAGAAGGCCGAUGUACCG,apparent Kd,[1],41.7 nM
same,apparent Kd,[2],300 nM
AUUAUUAAGGUAGGAUAUAGUAAAAUAAUUUAAUUAGAAGGAUCUCACAUGAGGAUCACCCAUGUAAGAGGAUCACCCAUGUAU,apparent Kd,[3],10.8 nM
same,apparent Kd,[4],9.53 nM
GGUCGUCACAUUAACAUGAGGAUCACCCAUGUCAAAAGACAUGAGGAUAUGCAUAAUAAUAUAAAGCAGAAGGCAUGGACGACC,apparent Kd,[1],240 nM
same,apparent Kd,[2],14.4 nM
ACGUUUAAUACAGGAUAUGUUCUUAUACUAUAGAUUGGUUAUUACUUAAUUACAGAAGGGUAGAACAUGAGGAUCACCCAUGUA,apparent Kd,[1],507 nM
same,apparent Kd,[2],261 nM
GGGUACAUCGGAGGAUAUCAUGUAAAUACAUGAGGAUCACCCAUGUCGAUGGAGCCAUCGGAGAUUGAGAAGGCCGAUGUACCG,apparent Kd,[1],14.3 nM
same,apparent Kd,[2],5.63 nM
UCAUGGUAGCAGGAUAUGCUUGUUUUUUUUUUUGCAGAAGGGCUUACAUGAGGAUCACCCAUGUGUUAGGUCUA,apparent Kd,[3],25.2 nM
same,apparent Kd,[4],30.8 nM
CAGAUCGGCGCAGGAUAUGUCGACAUGAGGAUCACCCAUGUAAACCUUGUCUGGUCCGGUGUGUGACAGAAGGGUGUCGGCCAU,apparent Kd,[3],31.5 nM
same,apparent Kd,[4],30.9 nM
UAUUAGUAAGGAUAUCUCGUCAUGGACGUGAGUCCAUGACGAGAGAAGGUACAUGAGGAUCACCCAUGUUCAUU,apparent Kd,[3],15.9 nM
same,apparent Kd,[4],18.3 nM
AGACUGAAUGUUAGGAUAUGGUUUCGGGUCUCGGACCAGAAGGAACAUGAGGAUCACCCAUGUGCCGUGGUUGU,apparent Kd,[3],29 nM
same,apparent Kd,[4],153 nM
AGUAUGCGGCAGGAUAUCCAUCCGCGAAAAGGUGGAGAAGGGCUGACAUGAGGAUCACCCAUGUGCGUUUUGUA,apparent Kd,[3],56 nM
same,apparent Kd,[4],40 nM
UUGGGAUGCAAGAAGGGUGACAUGAGGAUCACCCAUGUGUUGUGAAUUCUCGAGAUUUUAUGACCAUAGGAUAUUGCACCGAAC,apparent Kd,[1],28.5 nM
same,apparent Kd,[2],12.2 nM
GGCUGGCAGCUAGGAUAUGGGCGAUCACAUGAGGAUCACCCAUGUCAACAUCAAAACAAGAUUAACCAGAAGGAGCCGCGGGUU,apparent Kd,[1],18.4 nM
same,apparent Kd,[2],76.7 nM
UGGUACUAGGGAGGAUAUGGGAAGAUACAUGAGGAUCACCCAUGUUUAAGAAUGCCGAUAGGCAACUAGAAGGCCCUAGUACCU,apparent Kd,[1],406 nM
same,apparent Kd,[2],18.7 nM
UGCCGUUUAGGAUAUACAUGAGGAUCACCCAUGUGACACACAUAUUUUACAAAACCAUGUAGAAGGAAACGGCA,apparent Kd,[3],104 nM
same,apparent Kd,[4],512 nM
UCCACUGCUGAGAAGGGAUACGUCUGGUUCGCAUCAGGAUAUCGAUACAGUGCAGCAUGAGGACAUGAGGAUCACCCAUGUAUC,apparent Kd,[1],11 nM
same,apparent Kd,[2],8.98 nM
ACUGUUAAGACAGGAUAUCGAUUAUAACCUCUAAAACAUGAGGAUCACCCAUGUAGUCCGUAUUGCGAGAAGGGUCAUCUUAGA,apparent Kd,[1],274 nM
same,apparent Kd,[2],205 nM
GGAGAGGUAGGAUAUGGAGCUUAGAACAUGAGGAUCACCCAUGUAGGACCACAUGAUUUGCCAGAAGGACCAGUCC,apparent Kd,[3],421 nM
same,apparent Kd,[4],558 nM
AUUUGAAUCGUAGGAUAUCGCUUAAAUUUACCACGAGAAGGACGAACAUGAGGAUCACCCAUGUAACAUGGUGUAGAUAAUUUG,apparent Kd,[3],159 nM
same,apparent Kd,[4],440 nM
AGAAGACAUGAGGAUCACCCAUGUGGGAUUAUGGGAGGAUAUACAAAGACGAGAGUCAGAGUAGAAGGCCUAGGAC,apparent Kd,[1],65.6 nM
same,apparent Kd,[2],26.7 nM
AAAACAUGAGGAUCACCCAUGUAUAGAUCGAUUAUUAGGAGUGAGGAUAUGCAAGUUAUAAGGUAGCAGAAGGCACUGGGAAAA,apparent Kd,[1],25.7 nM
same,apparent Kd,[2],24.8 nM
AGAUCACAAAUUUGGGAUAGUAGUACAGAAGGCACGGAAGUACAUGAGGAUCACCCAUGUGUGGGUGAGGAUAUGUACUCACUA,apparent Kd,[1],217 nM
same,apparent Kd,[2],14 nM
UCGUAUACACAAGGAUAUCAAUGAUUUGUGGAUCCUACAUGAGGAUCACCCAUGUUUUUAUAUUGUGAGAAGGUGUAGUGUCUU,apparent Kd,[1],507 nM
same,apparent Kd,[2],684 nM
AUCAGCUCGUCAGGAUAUACGUCACCGCGUCAGCAGUGUGGUAAGAUCACAUGAGGAUCACCCAUGUAGAAGGGACGAGCUGAU,apparent Kd,[3],13.6 nM
same,apparent Kd,[4],237 nM
CAGAAGUCAGGAUAUGCAUGGCGGGACUUGCGUCGUGGCGUGCAGAAGGGACAUGAGGAUCACCCAUGUGGAGG,apparent Kd,[3],171 nM
same,apparent Kd,[4],222 nM
AGAAAAUAUGGGUAGGAUAUAUAAAGAGAAACAUGAGGAUCACCCAUGUAAAGACGAGAGUCAAAAUAGAAGGACUAAAGAAAGAA,apparent Kd,[1],76 nM
same,apparent Kd,[2],59.6 nM
UUAUGUUUUGUAGGAUAUCAUUAGUUAUGUAUUUUAAUUGAAAUUUAGAUAUGAGAAGGACAUUUACAUGAGGAUCACCCAUGU,apparent Kd,[3],17.4 nM
same,apparent Kd,[4],11.1 nM
UAGGUGUGAGGAUAUGGUAAAGAUAAAAUGAUGAAAGAACUCCAGAAGGCACAUGAGGAUCACCCAUGUAGAUG,apparent Kd,[3],29.2 nM
same,apparent Kd,[4],54.9 nM
GUCAGCUCGUGAGGAUAUGCAUCACUGCUUCGGCAGUGUAUUAAGAUCACAUGAGGAUCACCCAUGUAGAAGGCACGAGCUGAU,apparent Kd,[3],7.3 nM
same,apparent Kd,[4],41.7 nM
GCUUUAUAGAUCCAUUUUAACAACAUGAGGAUCACCCAUGUGCAGGAUAUCGAUUGUUUUAUUUUCGAGAAGGGCAAAUUCAGC,apparent Kd,[3],35.2 nM
same,apparent Kd,[4],87.7 nM
CCCAAACUUGGGCUUGGCGGUGCAUAGGAUAUCCUUGAACAUGAGGAUCACCCAUGUACAACUGUGGAGAAGGGUGCAGGGCCU,apparent Kd,[1],132 nM
same,apparent Kd,[2],17.3 nM
UCUACAUAAAUUCAUCAAUACAGUAAGGAUAUGAGAUACAUGAGGAUCACCCAUGUGCAUGUGAAUUAGAAGGUACAAUUAACU,apparent Kd,[3],14.4 nM
same,apparent Kd,[4],12 nM
GGAAACUACGAGAAGGACAUGUGGUCCUUCAGUUACAUGAGGAUCACCCAUGUAGGAUAUCGUAGUUUCAGGAUCGUGAGAUCU,apparent Kd,[3],35.4 nM
same,apparent Kd,[4],13.7 nM
CGAUGGUAUAUAGGAUAUCAUGUGCAAACAUGAGGAUCACCCAUGUAGGAACGUCAGUUCAAUAAUGAGAAGGAUAUACCAUCG,apparent Kd,[1],35.1 nM
same,apparent Kd,[2],10.9 nM
GUCUGUUACGAGAAGGACAAUUGGAUGCAGGCUGUAGGAUAUCGAGGCAGACAUGAGGAUCACCCAUGUAGGCUUACGAUGGGU,apparent Kd,[3],11.7 nM
same,apparent Kd,[4],19.1 nM
GGUACUCAAAGAGUACCAAUACGAACAUGAGGAUCACCCAUGUAGGAUAUGAAAACGCCGGAGUAGCAGAAGGACAUGUGCCUA,apparent Kd,[3],11.4 nM
same,apparent Kd,[4],11.1 nM
UCAGGCUUCGAGAAGGACAUGAGGAUCACCCAUGUUAACAUGAAGCAGCCGUGAGGCUGCAUCAUGUAGGAUAUCGGAGUCUGC,apparent Kd,[3],5.44 nM
same,apparent Kd,[4],6.09 nM
GUGUACAGAGGAUAUACAUAAGCUAGGAAACUAGCAAACUCACAUGAGGAUCACCCAUGUAGAAGGCUGUACAC,apparent Kd,[3],48 nM
same,apparent Kd,[4],257 nM
UCCCGUUGUCAGAAGGCUCCUCGGAACCCGAGGAGAGGAUAUGACACAUGAGGAUCACCCAUGUGCCCGGUCGUGACAAAGGUG,apparent Kd,[3],13.4 nM
same,apparent Kd,[4],146 nM
AAGAAACAUGAGGAUCACCCAUGUCAGGAUAUGCAAGACUGACGAAAGUCAGUCAAAAGCAGAAGGGACUAGAA,apparent Kd,[3],57.2 nM
same,apparent Kd,[4],76.6 nM
